One compound from ChEMBL document CHEMBL4330143, “Maximizing ER-α Degradation Maximizes Activity in a Tamoxifen-Resistant Breast Cancer Model: Identification of GDC-0927” (ACS Med Chem Lett, 2019) can be followed below.

The source made the active and inactive calls. No cut-off for these calls is given here.

Series [1] in a line: Unbound AUC (0 to 24 hrs) in nude mouse xenografted with tamoxifen-resistant human MCF7 cells at 100 mg/kg, po daily for 28 days measured on day 28 post last dose. The series is classed as ADME, organism-based. The note with it: in vivo. The gist of the method: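 Tamoxifen-resistant MCF-7 xenograft mice carrying subcutaneous 0.72 mg estradiol pellets. Plasma pharmacokinetics sampled on day 28 of the study, at take-down.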
In general terms: A xenograft is tissue or cells of one species grown in another, often human tumour cells in immunodeficient mice.

Series [2] is described as follows: Clearance in rat at 10 mg/kg, po daily for 3 days measured on day 3 post last dose. As to conditions: in vivo. The series is classed as ADME, organism-based.
The subject of series [3] is MCF7. The series can be described thus: Antitumor activity against tamoxifen-resistant human MCF7 cells xenografted in nude mouse at 100 mg/kg, po daily for 28 days. The series is classed as functional, organism-based. The gist of the method:
(§1)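 Tamoxifen-resistant MCF-7 tumours grown subcutaneously in mice, with estradiol supplied from subcutaneous 0.72 mg estradiol pellets.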

For series [4], the system named is Mus musculus. Put plainly: In vivo induction of ERalpha degradation in tumor of nude mouse xenografted with tamoxifen-resistant human MCF7 cells at 100 mg/kg, po daily for 28 days measured on day 28 post last dose. The series is classed as functional, organism-based. The method, boiled down:
as §1

The test system of series [5] is Rattus norvegicus. Put plainly: In vivo inverse agonist activity at ERalpha in CD-IGS rat assessed as decrease in uterine weight at 10 mg/kg, po for 3 consecutive days measured at 24 hrs post last dose. In kind it is functional, organism-based. The gist of the method:
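Rat uterine wet weight assay run in agonist mode, with no ethynyl estradiol added. Oral dosing at 10 mg/kg for 3 days. Uterine weights compared with those of vehicle-treated animals.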

Series [6] in a line: AUC in rat at 10 mg/kg, po daily for 3 days measured on day 3 post last dose. In kind it is ADME, organism-based. The note with it: in vivo.
Series [7] addresses T1, Mineralocorticoid receptor (Homo sapiens) (UniProt P08235).
T1 sequence (whole entry): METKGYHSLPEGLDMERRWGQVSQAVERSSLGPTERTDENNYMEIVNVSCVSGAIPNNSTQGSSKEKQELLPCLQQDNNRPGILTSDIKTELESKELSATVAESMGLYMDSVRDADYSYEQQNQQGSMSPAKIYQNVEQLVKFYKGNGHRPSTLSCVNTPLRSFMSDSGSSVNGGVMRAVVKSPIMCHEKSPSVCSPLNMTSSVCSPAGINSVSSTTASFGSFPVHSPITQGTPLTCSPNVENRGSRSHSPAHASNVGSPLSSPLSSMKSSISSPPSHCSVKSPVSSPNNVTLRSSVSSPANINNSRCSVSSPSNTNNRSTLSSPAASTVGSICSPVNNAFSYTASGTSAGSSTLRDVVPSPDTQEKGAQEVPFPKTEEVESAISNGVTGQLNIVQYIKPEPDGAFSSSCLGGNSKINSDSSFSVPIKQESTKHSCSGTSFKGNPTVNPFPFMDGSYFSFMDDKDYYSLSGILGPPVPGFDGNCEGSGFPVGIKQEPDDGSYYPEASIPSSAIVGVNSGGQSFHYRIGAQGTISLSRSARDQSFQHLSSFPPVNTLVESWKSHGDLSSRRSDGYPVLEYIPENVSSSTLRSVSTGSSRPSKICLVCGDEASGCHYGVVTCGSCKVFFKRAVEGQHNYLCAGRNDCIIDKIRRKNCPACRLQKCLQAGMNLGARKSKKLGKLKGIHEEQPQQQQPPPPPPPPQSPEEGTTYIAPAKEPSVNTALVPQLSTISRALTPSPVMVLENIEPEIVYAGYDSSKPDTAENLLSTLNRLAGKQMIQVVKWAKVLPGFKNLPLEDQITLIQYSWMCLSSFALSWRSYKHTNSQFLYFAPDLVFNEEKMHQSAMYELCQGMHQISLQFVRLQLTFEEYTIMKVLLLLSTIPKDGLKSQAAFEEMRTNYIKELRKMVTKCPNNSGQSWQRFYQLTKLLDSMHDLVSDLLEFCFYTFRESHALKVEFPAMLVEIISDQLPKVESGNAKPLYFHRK
The series can be described thus: Antagonist activity at MR (unknown origin) by transcriptional reporter assay. In general terms: In a reporter assay the amount or activity of a reporter protein is the signal.

Series [8] concerns the target Cytochrome P450 2C19 (Homo sapiens, UniProt P33261). Put plainly: Competitive inhibition of CYP2C19 (unknown origin). In kind it is ADME.
Series [9] addresses Sodium-dependent dopamine transporter (Homo sapiens, UniProt Q01959). Put plainly: Inhibition of dopamine transporter (unknown origin). The method, boiled down:
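Cell-based functional follow-up assay, done after hits in a radioligand binding panel run under protein-free conditions. Value reported as IC50.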

A short description of series [10]: Genotoxicity in Salmonella typhimurium TA98 by Ames test. The note with it: salmonella enterica subsp. enterica serovar […]. In kind it is toxicity. On the technique in general: The Ames test detects mutagens through reverse mutation in bacteria.

What is called CL/F is the apparent clearance, not corrected for the fraction that reaches the circulation. What is called AUC is the area under the concentration-time curve, a measure of exposure. As a reminder, the IC50 is the concentration at which inhibition is half-maximal. Low readings indicate inhibition by little substance, high ones a need for much substance.

Sequence of Sodium-dependent dopamine transporter (Q01959 whole entry): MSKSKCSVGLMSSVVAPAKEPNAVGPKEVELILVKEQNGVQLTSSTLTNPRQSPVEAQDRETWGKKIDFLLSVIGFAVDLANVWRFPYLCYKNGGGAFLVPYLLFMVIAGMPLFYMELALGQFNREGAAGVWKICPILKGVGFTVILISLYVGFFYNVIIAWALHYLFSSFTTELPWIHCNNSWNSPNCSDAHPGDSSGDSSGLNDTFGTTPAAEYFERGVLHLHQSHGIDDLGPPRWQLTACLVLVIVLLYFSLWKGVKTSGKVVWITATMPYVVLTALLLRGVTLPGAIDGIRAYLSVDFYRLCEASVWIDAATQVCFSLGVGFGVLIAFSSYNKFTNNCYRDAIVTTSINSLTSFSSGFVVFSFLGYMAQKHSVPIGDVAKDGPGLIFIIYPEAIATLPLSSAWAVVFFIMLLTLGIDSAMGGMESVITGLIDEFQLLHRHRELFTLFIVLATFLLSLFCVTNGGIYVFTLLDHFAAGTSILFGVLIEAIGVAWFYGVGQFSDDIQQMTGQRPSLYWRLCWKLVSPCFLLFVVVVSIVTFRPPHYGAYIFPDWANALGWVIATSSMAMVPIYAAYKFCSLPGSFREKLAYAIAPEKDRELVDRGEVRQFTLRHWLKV
Sequence of Cytochrome P450 2C19 (P33261 whole entry): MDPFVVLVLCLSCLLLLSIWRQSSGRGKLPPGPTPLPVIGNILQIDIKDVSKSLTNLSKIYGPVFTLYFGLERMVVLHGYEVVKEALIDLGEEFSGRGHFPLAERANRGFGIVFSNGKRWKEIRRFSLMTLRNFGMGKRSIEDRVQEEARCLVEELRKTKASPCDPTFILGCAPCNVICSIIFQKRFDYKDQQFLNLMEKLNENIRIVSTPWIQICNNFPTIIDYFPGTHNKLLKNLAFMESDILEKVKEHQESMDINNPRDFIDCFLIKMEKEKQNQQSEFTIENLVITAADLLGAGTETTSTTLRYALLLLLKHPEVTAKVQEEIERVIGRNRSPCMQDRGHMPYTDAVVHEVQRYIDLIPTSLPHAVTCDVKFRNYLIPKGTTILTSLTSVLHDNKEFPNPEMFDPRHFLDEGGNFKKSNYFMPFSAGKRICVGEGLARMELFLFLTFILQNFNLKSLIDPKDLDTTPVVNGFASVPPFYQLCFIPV

Consider `CC1=C(c2cccc(O)c2)[C@H](c2ccc(OCCN3CC(CF)C3)cc2)Oc2ccc(O)cc21`, for which the fAUC in series [1] worked out at 130 ng·h/mL. In [2], this compound gave a CL/F greater than 60 mL/min/kg. Further, the result in series [3], in series [4] and in series [5] was Active. This compound also showed an AUC at 72 h in [6] of 160 ng·h/mL. In series [7], the inhibition result was “inactive”. The concentration for half-maximal inhibition (IC50) in [8] was greater than 10000 nM; in [9], 390 nM. In addition, the Activity entry in [10] is recorded as “Non-Toxic”.
